In ChEMBL document CHEMBL1148348, “New manzamine alkaloids from an Indo-Pacific sponge. Pharmacokinetics, oral availability, and the significant activity of several manzamines against HIV-I, AIDS opportunistic infections, and inflammatory diseases” (J Med Chem, 2004):
Values after ≈ are worked out from the molar mass of the structure shown.

Columns and labels:
[1] = test system: Cryptococcus neoformans; assay: Inhibitory concentration against Cryptococcus neoformans; Not active; type: functional, organism-based
[2] = test system: Human immunodeficiency virus 1; assay: Effective concentration against HIV-1; type: functional, organism-based
[3] = test system: Mycobacterium intracellulare; assay: Inhibitory concentration against Mycobacterium intracellular; Not active; type: functional, organism-based
[4] = test system: Staphylococcus aureus; assay: Inhibitory concentration against methicillin-resistant Staphylococcus aureus; Not active; type: functional, organism-based
[5] = test system: Staphylococcus aureus; assay: Inhibitory concentration against Staphylococcus aureus; Not active; type: functional, organism-based
[6] = Apparent volume of distribution at 10 mg/kg in rat upon intravenous administration; type: ADME, organism-based; design: dose 10 mg/kg, route intravenous; conditions: in vivo
Summary of the method: (§1)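 Male Sprague-Dawley rats (280-320 g), jugular/carotid cannulated the day before, fasted until 12 h post-dose. Given 10 mg/kg iv as a 5 min jugular infusion, approx. 3 mg/mL in 10% v/v ethanol/50 mM tartrate buffer pH 3.0. Carotid blood sampled over 96 h; plasma by validated HPLC/MS (LOQ 10 ng/mL). Parameters estimated from mean plasma concentrations, n = 3.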

[7] = Cmax in rats; type: ADME, organism-based; conditions: rat, in vivo
[8] = Tmax in rats; type: ADME, organism-based; conditions: rat, in vivo
[9] = Oral bioavailability in rat; type: ADME, organism-based; conditions: in vivo
[10] = Half-life at 10 mg/kg in rat upon intravenous administration; type: ADME, organism-based; design: dose 10 mg/kg, route intravenous; conditions: in vivo; summary of the method: as §1
[11] = Plasma clearance at 10 mg/kg in rat upon intravenous administration; type: ADME, organism-based; design: dose 10 mg/kg, route intravenous; summary of the method: as §1
[12] = Partition coefficient (logP); type: physicochemical; conditions: octanol/water
[13] = test system: Cryptococcus neoformans; assay: Inhibitory concentration against Cryptococcus neoformans; type: functional, organism-based
[14] = test system: Mycobacterium intracellulare; assay: Inhibitory concentration against Mycobacterium intracellular; type: functional, organism-based
[15] = test system: Mycobacterium intracellulare; assay: Minimal inhibitory concentration against Mycobacterium intracellular; Range is 0.5-6.25 ug/mL; type: functional
[16] = test system: Staphylococcus aureus; assay: Inhibitory concentration against Staphylococcus aureus; type: functional, organism-based
[17] = test system: Staphylococcus aureus; assay: Inhibitory concentration against methicillin-resistant Staphylococcus aureus; type: functional, organism-based
[18] = test system: Staphylococcus aureus; assay: Minimal inhibitory concentration against methicillin-resistant Staphylococcus aureus; Range is 0.5-6.25 ug/mL; type: functional
[19] = test system: Staphylococcus aureus; assay: Minimal inhibitory concentration against Staphylococcus aureus; Range is 0.5-6.25 ug/mL; type: functional
[20] = organism: Rattus norvegicus; assay: Inhibitory activity against superoxide anion generation in rat neonatal brain microglia cells; type: functional, cell-based
Summary of the method: (§2)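 Rat neonatal brain microglia stimulated with phorbol ester. Release of superoxide anion or thromboxane B2 is measured, and inhibition is expressed as IC50.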

[21] = organism: Rattus norvegicus; assay: Concentration for 50% increase in lactate dehydrogenase release in rat neonatal brain microglia cells; type: functional
Summary of the method: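 Lactate dehydrogenase released from rat neonatal brain microglia serves as the marker of cell toxicity. The value is expressed as LDH50.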

[22] = Inhibitory activity against thromboxane B2; design: species or system Rattus norvegicus; summary of the method: as §2

| SMILES | IC50 [1] | EC50 [2] | IC50 [3] | IC50 [4] | IC50 [5] | other results |
| --- | --- | --- | --- | --- | --- | --- |
| C1=C(c2[nH]ccc3c4ccccc4nc2-3)[C@@H]2CCN3CCCC/C=C\CC[C@]14O[C@@H]1CCC/C=C\[C@H]5C[C@@]2(C3)[C@H]4N51 [12,28-OXAMANZAMINE A] | Not Active | 22.2 µM | Not Active | Not Active | Not Active | – |
| O=C1CCCN2[C@@H](CC1)C[C@]13CN4CCCC/C=C\CC[C@](O)(C=C(c5nccc6c5[nH]c5ccccc56)C1CC4)[C@H]23 (stereo partly specified) [MANZAMINE E] | Not Active | – | – | Not Active | Not Active | – |
| Oc1cccc2c3cc[nH]c(C4=C[C@]56CC/C=C\CCCCN7CC[C@@H]4[C@]4(C[C@@H]8/C=C\CCC[C@@H](O5)N8[C@H]46)C7)c-3nc12 [12,28-OXA-8-HYDROXY-MANZAMINE A] | Not Active | – | Not Active | Not Active | Not Active | – |
| O=C1CCCN2[C@@H](CC1)C[C@]13CN4CCCC/C=C\CC[C@](O)(C=C(c5nccc6c5[nH]c5c(O)cccc56)C1CC4)[C@H]23 (stereo partly specified) [MANZAMINE F] | – | – | – | Not Active | Not Active | – |
| OC1=C[C@@]2(O)CC/C=C\CCCCN3CC[C@@H]1[C@]1(C[C@@H]4/C=C\CCCCN4[C@H]12)C3 [IRCINOL A] | Not Active | – | – | – | Not Active | – |
| O[C@]12C=C(c3[nH]ccc4c5ccccc5nc3-4)[C@@H]3CCN(CCCC/C=C\CC1)C[C@@]31C[C@@H]3/C=C\CCCCN3[C@H]12 [MANZAMINE] | – | 4.2 µM | – | – | – | Vd [6]: 23.7 L/kg; Cmax [7]: 1070 ng/mL; Tmax [8]: 10 h; bioavailability [9]: 20.6%; half-life [10]: 53.7 h; clearance [11]: 5.1 mL/min/kg; logP [12]: 8.34; IC50 [13]: 3 µg/mL (≈ 5.47 µM); IC50 [14]: 0.35 µg/mL (≈ 0.638 µM); MIC [15]: < 6.25 µg/mL; IC50 [16]: 0.5 µg/mL (≈ 0.911 µM); IC50 [17]: 0.7 µg/mL (≈ 1.28 µM); MIC [18]: < 6.25 µg/mL; MIC [19]: < 6.25 µg/mL |
| O=CC1=C[C@@]2(O)CC/C=C\CCCCN3CC[C@@H]1[C@]1(C[C@@H]4/C=C\CCCCN4[C@H]12)C3 [IRCINAL] | Not Active | – | Not Active | Not Active | Not Active | – |
| Oc1cccc2c1[nH]c1c(C3=C[C@@]4(O)CC/C=C\CCCCN5CC[C@@H]3[C@]3(CC6/C=C\CCCCN6[C@H]34)C5)nccc12 (stereo partly specified) | – | – | – | – | – | MIC [15]: < 6.25 µg/mL; IC50 [20]: > 30 µM; LDH50 [21]: >30 µM; IC50 [22]: > 30 µM; MIC [19]: < 6.25 µg/mL |
| Cc1cn([C@H]2C[C@H](N=[N+]=[N-])[C@@H](CO)O2)c(=O)[nH]c1=O [ZIDOVUDINE] | – | 0.004 µM | – | – | – | – |
